According to ChEMBL document CHEMBL4152367, “Discovery of a Potent Thiazolidine Free Fatty Acid Receptor 2 Agonist with Favorable Pharmacokinetic Properties” (J Med Chem, 2018):
In brackets after ≈: the same amount, converted by molar mass. Activity calls are given as the source filed them. The calls are words filed in the database; no cut-off is given here.

Assays:
[1] = target: T1, Peroxisome proliferator-activated receptor gamma (Homo sapiens) (UniProt P37231); assay: Antagonist activity at human PPARgamma expressed in Escherichia coli assessed as inhibition of rosiglitazone-induced calcium flux at 10 uM by fluorimetry
T1 sequence (whole entry): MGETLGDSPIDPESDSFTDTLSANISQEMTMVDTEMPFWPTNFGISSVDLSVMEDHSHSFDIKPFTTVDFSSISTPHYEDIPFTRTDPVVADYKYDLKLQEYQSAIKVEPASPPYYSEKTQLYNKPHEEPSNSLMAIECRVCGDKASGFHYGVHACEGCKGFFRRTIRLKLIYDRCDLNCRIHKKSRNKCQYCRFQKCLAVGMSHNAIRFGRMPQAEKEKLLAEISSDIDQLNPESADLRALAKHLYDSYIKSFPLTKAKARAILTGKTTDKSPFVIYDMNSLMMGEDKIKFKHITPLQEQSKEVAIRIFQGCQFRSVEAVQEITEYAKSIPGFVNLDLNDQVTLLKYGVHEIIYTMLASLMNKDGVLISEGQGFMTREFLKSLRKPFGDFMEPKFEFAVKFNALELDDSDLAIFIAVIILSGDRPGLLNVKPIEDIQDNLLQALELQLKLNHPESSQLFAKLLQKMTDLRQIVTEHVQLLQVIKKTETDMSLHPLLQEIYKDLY

[2] = Tmax in Balb/c mouse at 10 mg/kg, po by HPLC-MS/MS analysis; format: ADME, organism-based; details: in vivo
How it was run: (§1)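 Balb/c mice dosed at 5 mg/kg iv or 10 mg/kg po. Plasma concentrations over time used to derive t1/2, AUC0–∞, Vd and total clearance (iv), and tmax, Cmax, AUC0–∞ and oral bioavailability (po).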

[3] = Volume of distribution in Balb/c mouse at 5 mg/kg, iv by HPLC-MS/MS analysis; format: ADME, organism-based; details: in vivo; how it was run: as §1
[4] = target: T1, Peroxisome proliferator-activated receptor gamma (Homo sapiens); assay: Agonist activity at human PPARgamma expressed in Escherichia coli assessed as induction of calcium flux at 10 uM by fluorimetry
[5] = Octanol/PBS buffer partition co-efficient, log D of the compound at pH 7.4 after 24 hrs by HPLC analysis; format: physicochemical
[6] = Clearance in Balb/c mouse primary hepatocytes per million cells after 2 hrs by LC-MS/MS analysis; format: ADME, cell-based, Hepatocyte; details: read-out: CLH
[7] = Oral bioavailability in Balb/c mouse at 10 mg/kg by HPLC-MS/MS analysis; format: ADME, organism-based; details: in vivo; how it was run: as §1
[8] = Chemical stability of the compound in FaSSIF after 2 hrs; format: physicochemical; details: read-out: Stability
How it was run: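 Simulated-fluid stability: 50 µM compound in FaSSIF or FaSSGF (from 10 mM DMSO stock), shaken at 37 °C for 0 and 120 min. Quenched with acetonitrile containing 0.5% HCOOH, centrifuged, supernatant by HPLC. Stability from peak area relative to the 0 min sample; duplicates, mean reported.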

[9] = target: T2, Peroxisome proliferator-activated receptor alpha (Homo sapiens) (UniProt Q07869); assay: Agonist activity at human PPARalpha expressed in Escherichia coli assessed as induction of calcium flux at 10 uM by fluorimetry
T2 sequence (whole entry): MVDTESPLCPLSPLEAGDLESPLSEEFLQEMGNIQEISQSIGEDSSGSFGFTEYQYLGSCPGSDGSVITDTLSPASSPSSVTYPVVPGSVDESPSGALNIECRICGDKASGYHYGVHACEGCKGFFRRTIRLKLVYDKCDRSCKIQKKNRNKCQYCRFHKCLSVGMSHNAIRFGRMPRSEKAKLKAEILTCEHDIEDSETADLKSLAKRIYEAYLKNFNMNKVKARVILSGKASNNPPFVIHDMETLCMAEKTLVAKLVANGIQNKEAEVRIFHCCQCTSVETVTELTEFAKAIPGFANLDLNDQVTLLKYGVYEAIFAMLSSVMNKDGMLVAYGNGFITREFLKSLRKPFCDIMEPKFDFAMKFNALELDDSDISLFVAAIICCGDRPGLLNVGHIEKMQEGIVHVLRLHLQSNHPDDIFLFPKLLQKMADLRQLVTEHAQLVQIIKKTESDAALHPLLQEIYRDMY

[10] = Aqueous solubility of the compound in PBS buffer at pH 7.4 after 24 hrs by HPLC analysis; format: physicochemical
[11] = target: T3, Free fatty acid receptor 4 (Homo sapiens) (UniProt Q5NUL3); assay: Agonist activity at human FFA4 receptor expressed in HEK293 cells assessed as induction of calcium flux at 10 uM by fluorimetry; format: functional, cell-based
T3 sequence (whole entry): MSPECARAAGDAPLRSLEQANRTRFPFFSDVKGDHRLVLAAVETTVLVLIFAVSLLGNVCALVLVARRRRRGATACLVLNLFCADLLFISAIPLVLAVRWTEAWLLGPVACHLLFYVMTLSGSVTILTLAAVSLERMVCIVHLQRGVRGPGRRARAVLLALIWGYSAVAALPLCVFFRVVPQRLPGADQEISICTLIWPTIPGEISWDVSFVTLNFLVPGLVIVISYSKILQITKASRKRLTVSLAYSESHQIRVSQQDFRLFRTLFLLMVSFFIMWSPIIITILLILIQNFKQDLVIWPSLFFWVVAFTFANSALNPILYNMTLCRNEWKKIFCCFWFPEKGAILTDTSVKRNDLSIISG

[12] = target: T4, Oxysterols receptor LXR-beta (Homo sapiens) (UniProt P55055); assay: Antagonist activity at human LXRbeta expressed in Escherichia coli assessed as inhibition of T0901317-induced calcium flux at 10 uM by fluorimetry
T4 sequence (whole entry): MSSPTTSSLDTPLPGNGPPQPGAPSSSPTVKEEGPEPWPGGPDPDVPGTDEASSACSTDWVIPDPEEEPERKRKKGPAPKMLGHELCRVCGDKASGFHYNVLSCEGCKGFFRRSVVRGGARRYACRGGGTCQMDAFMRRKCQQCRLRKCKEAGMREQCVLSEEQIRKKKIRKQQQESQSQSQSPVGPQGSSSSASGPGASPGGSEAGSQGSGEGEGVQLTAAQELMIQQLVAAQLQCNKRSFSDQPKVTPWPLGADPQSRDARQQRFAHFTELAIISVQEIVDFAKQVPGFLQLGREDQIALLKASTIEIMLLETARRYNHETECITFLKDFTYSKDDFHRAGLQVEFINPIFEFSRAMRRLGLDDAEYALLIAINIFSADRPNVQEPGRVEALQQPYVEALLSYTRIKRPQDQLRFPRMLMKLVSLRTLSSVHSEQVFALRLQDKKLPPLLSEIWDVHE

[13] = Chemical stability of the compound in PBS buffer at 37 degC after 3 weeks; format: physicochemical; details: read-out: Stability
How it was run: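 Chemical stability: 50 µM compound (diluted from 10 mM DMSO stock) in 10 mM phosphate buffer, pH 7.4, shaken at 37 °C; sampled at intervals over 3 weeks. Remaining compound by HPLC peak area relative to the 0 time point; duplicate runs, each injected twice.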

[14] = Half life in Balb/c mouse at 5 mg/kg, ip by HPLC-MS/MS analysis; format: ADME, organism-based; details: in vivo
[15] = AUC (0 to infinity) in Balb/c mouse at 5 mg/kg, ip by HPLC-MS/MS analysis; format: ADME, organism-based; design: dose 5 mg/kg, time infinity, route intraperitoneal; details: in vivo

inhibition [1]: inactive
Tmax [2]: 15 min
Vd [3]: 4.05 L/kg
Activity [4]: inactive
logD at 24 h [5]: 0.94
hepatocyte CLint [6]: < 8 µL/min/1e6 cells
bioavailability [7]: 32%
remaining at 2 h [8]: 95%
Activity [9]: inactive
solubility at 24 h [10]: 182 µM (≈ 80.6 µg/mL)
Activity [11]: inactive
inhibition [12]: inactive
remaining at […] [13]: 97.6%
half-life [14]: 82 min
AUC(0-inf) [15]: 1010 ng·h/mL
SMILES: Cc1noc(C)c1-c1ccc(C(=O)N2[C@@H](c3ccccc3Cl)SC[C@H]2C(=O)O)cc1
